From ChEMBL document CHEMBL1150122, “A new cytotoxic epothilone from modified polyketide synthases heterologously expressed in Myxococcus xanthus” (J Nat Prod, 2002)
Active and inactive are the calls of the source. The calls are words filed in the database; no cut-off is given here.

Assays:
MCF7 = test: Cytotoxicity against human MCF7 cells after 3 days by SRB assay; format: functional, cell-based; settings: MCF7, 72 h
Procedure, shortened: (§1)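 Cells kept in RPMI 1640 with 10% FBS and 2 mM L-glutamine, 37 °C, 5% CO2. Trypsinized cells seeded at 5000–7500 per well; compound added 20 h later across 0.001–1000 nM in growth medium. After 3 days, fixed with 10% TCA (4 °C, 1 h), stained 0.2% SRB/1% acetic acid 20 min, dye extracted with 10 mM Tris base, absorbance read at 515 nm.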

NCI/ADR-RES = test: Cytotoxicity against human NCI/ADR-RES cells after 3 days by SRB assay; format: functional, cell-based; settings: 72 h; procedure, shortened: as §1
SF-268 = test: Cytotoxicity against human SF268 cells after 3 days by SRB assay; format: functional, cell-based; settings: SF-268, 72 h; procedure, shortened: as §1
NCI-H460 = test: Cytotoxicity against human NCI-H460 cells after 3 days by SRB assay; format: functional, cell-based; settings: NCI-H460, 72 h; procedure, shortened: as §1
HL-60 [1] = test: Cytotoxicity against human HL60 cells after 3 days by SRB assay; format: functional, cell-based; settings: HL-60, 72 h; procedure, shortened: as §1
HL-60 [2] = test: Cytotoxicity against mitoxantrone-resistant human HL60 cells after 3 days by SRB assay; format: functional, cell-based; settings: HL-60, 72 h; procedure, shortened: as §1
CCRF-CEM [3] = test: Cytotoxicity against human CCRF-CEM cells after 3 days by SRB assay; format: functional, cell-based; settings: 72 h; procedure, shortened: as §1
CCRF-CEM [4] = test: Cytotoxicity against camptothecin-resistant human CCRF-CEM cells after 3 days by SRB assay; format: functional, cell-based; settings: 72 h; procedure, shortened: as §1
Tubulin (Homo sapiens) = Tubulin (Homo sapiens) (UniProt P68371+Q9H4B7+P0DPH7+P68366+Q13509+Q71U36+P04350+Q3ZCM7+P07437+P68363+Q9BQE3+Q6PEY2+Q13885+Q9BVA1+Q9BUF5); test: […] in human MCF7 cells at 1 uM after 2 hrs by SDS-PAGE; format: cell-based
Procedure, shortened: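 Confluent MCF-7 cells in 35 mm dishes treated with 1 μM compound for 0, 1 and 2 h at 37 °C. Lysates spun 18000g, 12 min, to separate soluble tubulin (supernatant) from polymerized tubulin (pellet).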

Row | SMILES | IC50 (MCF7) | IC50 (NCI/ADR-RES) | IC50 (SF-268) | IC50 (NCI-H460) | IC50 (HL-60 [1]) | IC50 (HL-60 [2]) | IC50 (CCRF-CEM [3]) | IC50 (CCRF-CEM [4]) | Activity (Tubulin (Homo sapiens))
1 | C/C1=C/C[C@@H](/C(C)=C/c2csc(C)n2)OC(=O)C[C@H](O)C(C)(C)C(=O)[C@H](C)[C@@H](O)[C@@H](C)CCC1 [EPOTHILONE D] | 8 nM | 30 nM | 14 nM | 8 nM | 8 nM | 10 nM | 22 nM | 15 nM | –
2 | CC1=C/C[C@@H](/C(C)=C/c2csc(C)n2)OC(=O)C[C@H](O)C(C)(C)C(=O)[C@H](C)[C@@H](O)[C@@H](C)C\C=C\1 | 28 nM | 35 nM | 40 nM | 34 nM | 25 nM | 18 nM | 23 nM | 11 nM | Active
